Results from ChEMBL document CHEMBL1687785, “ampG gene of Pseudomonas aeruginosa and its role in β-lactamase expression” (2010).
Values after ≈ are worked out from the molar mass of the structure shown.

Tests used:
[1] = target: Beta-lactamase (Pseudomonas aeruginosa (strain ATCC 15692 / PAO1 / 1C / PRS 101 / LMG12228)) (UniProt P24735); assay: Inhibition of ampD, ampDh2 and ampDh3 deficient Pseudomonas aeruginosa PAO1 AmpC assessed as nitrocefin hydrolyzed per mg of protein at 120 uM by UV spectrophotometry
Outline: (§1)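 Cells cultured with or without 120 μM CCCP; crude extracts made by sonication; β-lactamase measured by UV spectrophotometry with 100 μM nitrocefin substrate at 30°C; specific activity as nmol nitrocefin hydrolyzed per min per mg protein (BCA, BSA standard); triplicate, averaged.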

[2] = target: Beta-lactamase (Pseudomonas aeruginosa (strain ATCC 15692 / PAO1 / 1C / PRS 101 / LMG12228)) (UniProt P24735); assay: Inhibition of ampD, ampDh2, ampDh3 and ampG deficient Pseudomonas aeruginosa PAO1 AmpC assessed as nitrocefin hydrolyzed per mg of protein at 120 uM by UV spectrophotometry; outline: as §1
[3] = target: Beta-lactamase (Pseudomonas aeruginosa (strain ATCC 15692 / PAO1 / 1C / PRS 101 / LMG12228)) (UniProt P24735); assay: Inhibition of ampD, ampDh2, ampDh3 and ampG deficient Pseudomonas aeruginosa PAO1 AmpC harboring pZY0901 conferring resistance to gentamycin assessed as nitrocefin hydrolyzed per mg of protein at 120 uM by UV spectrophotometry; outline: as §1
Pseudomonas aeruginosa [4] = assay: Antimicrobial activity against Pseudomonas aeruginosa isolate 8 obtained from cystic fibrosis patients after 16 to 20 hrs by broth microdilution method in presence of 120 uM carbonyl cyanide m-chlorophenyl-hydrazone; format: functional
Outline: (§2)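 CLSI broth microdilution in Mueller-Hinton broth with serial antibiotic dilutions. CCCP was added from a 10 mM DMSO stock to 120 μM final, then the bacterial culture was added as inoculum (about 10^4 cells from OD600 0.5 starter cultures). MIC was the lowest concentration preventing growth after 16 to 20 h at 37°C, run in triplicate.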

Pseudomonas aeruginosa [5] = assay: Antimicrobial activity against Pseudomonas aeruginosa isolate 6 obtained from cystic fibrosis patients after 16 to 20 hrs by broth microdilution method in presence of 120 uM carbonyl cyanide m-chlorophenyl-hydrazone; format: functional; outline: as §2
Pseudomonas aeruginosa [6] = assay: Antimicrobial activity against Pseudomonas aeruginosa isolate 11 obtained from cystic fibrosis patients after 16 to 20 hrs by broth microdilution method in presence of 120 uM carbonyl cyanide m-chlorophenyl-hydrazone; format: functional
Outline: (§3)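 CLSI broth microdilution in Mueller-Hinton broth with CCCP added from a 10 mM DMSO stock to 120 μM final, alongside 2-fold serial antibiotic dilutions. Inoculum from starter cultures grown to OD600 0.5. MIC is the lowest concentration preventing growth after 16-20 h at 37°C. Triplicate.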

Pseudomonas aeruginosa [7] = assay: Antimicrobial activity against Pseudomonas aeruginosa isolate 1 obtained from cystic fibrosis patients after 16 to 20 hrs by broth microdilution method; format: functional
Outline: (§4)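 CLSI broth microdilution: 2-fold serial antibiotic dilutions in Mueller-Hinton broth, inoculated with about 10^4 cells per 100 μl from starter cultures grown to OD600 0.5. MIC is the lowest concentration preventing growth after 16-20 h at 37°C. Triplicate.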

Pseudomonas aeruginosa [8] = assay: Antimicrobial activity against Pseudomonas aeruginosa isolate 6 obtained from cystic fibrosis patients after 16 to 20 hrs by broth microdilution method; format: functional
Outline: (§5)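 CLSI broth microdilution in Mueller-Hinton broth, serial 2-fold antibiotic dilutions. Inoculum about 10^4 cells per well, taken from starter cultures grown to OD600 0.5. MIC was the lowest antibiotic concentration preventing growth after 16 to 20 h at 37°C. Each MIC was determined in triplicate.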

Pseudomonas aeruginosa [9] = assay: Antimicrobial activity against Pseudomonas aeruginosa isolate 2 obtained from cystic fibrosis patients after 16 to 20 hrs by broth microdilution method; format: functional; outline: as §5
Pseudomonas aeruginosa [10] = assay: Antimicrobial activity against Pseudomonas aeruginosa isolate 14 obtained from cystic fibrosis patients after 16 to 20 hrs by broth microdilution method; format: functional; outline: as §4
Pseudomonas aeruginosa [11] = assay: Antimicrobial activity against Pseudomonas aeruginosa isolate 16 obtained from cystic fibrosis patients after 16 to 20 hrs by broth microdilution method; format: functional; outline: as §4
Pseudomonas aeruginosa [12] = assay: Antimicrobial activity against Pseudomonas aeruginosa isolate 13 obtained from cystic fibrosis patients after 16 to 20 hrs by broth microdilution method; format: functional; outline: as §4
Pseudomonas aeruginosa [13] = assay: Antimicrobial activity against Pseudomonas aeruginosa isolate 10 obtained from cystic fibrosis patients after 16 to 20 hrs by broth microdilution method; format: functional; outline: as §4
Pseudomonas aeruginosa [14] = assay: Antimicrobial activity against Pseudomonas aeruginosa isolate 3 obtained from cystic fibrosis patients after 16 to 20 hrs by broth microdilution method in presence of 120 uM carbonyl cyanide m-chlorophenyl-hydrazone; format: functional; outline: as §2
Pseudomonas aeruginosa [15] = assay: Antimicrobial activity against Pseudomonas aeruginosa isolate 16 obtained from cystic fibrosis patients after 16 to 20 hrs by broth microdilution method in presence of 120 uM carbonyl cyanide m-chlorophenyl-hydrazone; format: functional; outline: as §3
Pseudomonas aeruginosa [16] = assay: Antimicrobial activity against Pseudomonas aeruginosa isolate 18 obtained from cystic fibrosis patients after 16 to 20 hrs by broth microdilution method; format: functional; outline: as §5
Pseudomonas aeruginosa [17] = assay: Antimicrobial activity against Pseudomonas aeruginosa isolate 15 obtained from cystic fibrosis patients after 16 to 20 hrs by broth microdilution method in presence of 120 uM carbonyl cyanide m-chlorophenyl-hydrazone; format: functional; outline: as §3
Pseudomonas aeruginosa [18] = assay: Antimicrobial activity against Pseudomonas aeruginosa isolate 9 obtained from cystic fibrosis patients after 16 to 20 hrs by broth microdilution method; format: functional; outline: as §5
Pseudomonas aeruginosa [19] = assay: Antimicrobial activity against Pseudomonas aeruginosa isolate 13 obtained from cystic fibrosis patients after 16 to 20 hrs by broth microdilution method in presence of 120 uM carbonyl cyanide m-chlorophenyl-hydrazone; format: functional; outline: as §3
Pseudomonas aeruginosa [20] = assay: Antimicrobial activity against Pseudomonas aeruginosa isolate 2 obtained from cystic fibrosis patients after 16 to 20 hrs by broth microdilution method in presence of 120 uM carbonyl cyanide m-chlorophenyl-hydrazone; format: functional; outline: as §2
Pseudomonas aeruginosa [21] = assay: Antimicrobial activity against Pseudomonas aeruginosa isolate 8 obtained from cystic fibrosis patients after 16 to 20 hrs by broth microdilution method; format: functional; outline: as §5
Pseudomonas aeruginosa [22] = assay: Antimicrobial activity against Pseudomonas aeruginosa isolate 3 obtained from cystic fibrosis patients after 16 to 20 hrs by broth microdilution method; format: functional; outline: as §5
Pseudomonas aeruginosa [23] = assay: Antimicrobial activity against Pseudomonas aeruginosa isolate 18 obtained from cystic fibrosis patients after 16 to 20 hrs by broth microdilution method in presence of 120 uM carbonyl cyanide m-chlorophenyl-hydrazone; format: functional; outline: as §2
Pseudomonas aeruginosa [24] = assay: Antimicrobial activity against Pseudomonas aeruginosa isolate 12 obtained from cystic fibrosis patients after 16 to 20 hrs by broth microdilution method; format: functional; outline: as §4
Pseudomonas aeruginosa [25] = assay: Antimicrobial activity against Pseudomonas aeruginosa isolate 15 obtained from cystic fibrosis patients after 16 to 20 hrs by broth microdilution method; format: functional; outline: as §4
Pseudomonas aeruginosa [26] = assay: Antimicrobial activity against Pseudomonas aeruginosa isolate 9 obtained from cystic fibrosis patients after 16 to 20 hrs by broth microdilution method in presence of 120 uM carbonyl cyanide m-chlorophenyl-hydrazone; format: functional; outline: as §2
Pseudomonas aeruginosa [27] = assay: Antimicrobial activity against Pseudomonas aeruginosa isolate 7 obtained from cystic fibrosis patients after 16 to 20 hrs by broth microdilution method in presence of 120 uM carbonyl cyanide m-chlorophenyl-hydrazone; format: functional; outline: as §2
Pseudomonas aeruginosa [28] = assay: Antimicrobial activity against Pseudomonas aeruginosa isolate 7 obtained from cystic fibrosis patients after 16 to 20 hrs by broth microdilution method; format: functional; outline: as §5
Pseudomonas aeruginosa [29] = assay: Antimicrobial activity against Pseudomonas aeruginosa isolate 10 obtained from cystic fibrosis patients after 16 to 20 hrs by broth microdilution method in presence of 120 uM carbonyl cyanide m-chlorophenyl-hydrazone; format: functional; outline: as §3
Pseudomonas aeruginosa [30] = assay: Antimicrobial activity against Pseudomonas aeruginosa isolate 1 obtained from cystic fibrosis patients after 16 to 20 hrs by broth microdilution method in presence of 120 uM carbonyl cyanide m-chlorophenyl-hydrazone; format: functional; outline: as §3
Pseudomonas aeruginosa [31] = assay: Antimicrobial activity against Pseudomonas aeruginosa isolate 4 obtained from cystic fibrosis patients after 16 to 20 hrs by broth microdilution method in presence of 120 uM carbonyl cyanide m-chlorophenyl-hydrazone; format: functional; outline: as §2
Pseudomonas aeruginosa [32] = assay: Antimicrobial activity against Pseudomonas aeruginosa isolate 14 obtained from cystic fibrosis patients after 16 to 20 hrs by broth microdilution method in presence of 120 uM carbonyl cyanide m-chlorophenyl-hydrazone; format: functional; outline: as §3
Pseudomonas aeruginosa [33] = assay: Antimicrobial activity against Pseudomonas aeruginosa isolate 4 obtained from cystic fibrosis patients after 16 to 20 hrs by broth microdilution method; format: functional; outline: as §5
Pseudomonas aeruginosa [34] = assay: Antimicrobial activity against Pseudomonas aeruginosa isolate 17 obtained from cystic fibrosis patients after 16 to 20 hrs by broth microdilution method; format: functional; outline: as §5
Pseudomonas aeruginosa [35] = assay: Antimicrobial activity against Pseudomonas aeruginosa isolate 5 obtained from cystic fibrosis patients after 16 to 20 hrs by broth microdilution method; format: functional; outline: as §5
Pseudomonas aeruginosa [36] = assay: Antimicrobial activity against Pseudomonas aeruginosa isolate 12 obtained from cystic fibrosis patients after 16 to 20 hrs by broth microdilution method in presence of 120 uM carbonyl cyanide m-chlorophenyl-hydrazone; format: functional; outline: as §3
Pseudomonas aeruginosa [37] = assay: Antimicrobial activity against Pseudomonas aeruginosa isolate 17 obtained from cystic fibrosis patients after 16 to 20 hrs by broth microdilution method in presence of 120 uM carbonyl cyanide m-chlorophenyl-hydrazone; format: functional; outline: as §2
Pseudomonas aeruginosa [38] = assay: Antimicrobial activity against Pseudomonas aeruginosa isolate 5 obtained from cystic fibrosis patients after 16 to 20 hrs by broth microdilution method in presence of 120 uM carbonyl cyanide m-chlorophenyl-hydrazone; format: functional; outline: as §2
Pseudomonas aeruginosa [39] = assay: Antimicrobial activity against Pseudomonas aeruginosa isolate 11 obtained from cystic fibrosis patients after 16 to 20 hrs by broth microdilution method; format: functional; outline: as §4

Beta-lactamase (Pseudomonas aeruginosa (strain ATCC 15692 / PAO1 / 1C / PRS 101 / LMG12228)), sequence (P24735 27-397 limits assumed): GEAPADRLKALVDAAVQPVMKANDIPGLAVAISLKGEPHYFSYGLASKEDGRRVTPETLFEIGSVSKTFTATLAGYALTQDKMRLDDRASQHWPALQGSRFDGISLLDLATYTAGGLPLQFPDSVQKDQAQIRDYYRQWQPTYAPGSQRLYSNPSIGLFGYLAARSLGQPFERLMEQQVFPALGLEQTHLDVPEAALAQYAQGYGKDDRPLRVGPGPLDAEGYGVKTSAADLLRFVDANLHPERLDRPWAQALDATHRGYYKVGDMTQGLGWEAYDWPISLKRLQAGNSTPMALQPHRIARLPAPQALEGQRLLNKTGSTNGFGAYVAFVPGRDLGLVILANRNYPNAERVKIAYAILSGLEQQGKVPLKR

SMILES | MIC (Pseudomonas aeruginosa [4]) [µg/mL] | MIC (Pseudomonas aeruginosa [5]) [µg/mL] | MIC (Pseudomonas aeruginosa [6]) [µg/mL] | MIC (Pseudomonas aeruginosa [7]) [µg/mL] | MIC (Pseudomonas aeruginosa [8]) [µg/mL] | MIC (Pseudomonas aeruginosa [9]) [µg/mL] | MIC (Pseudomonas aeruginosa [10]) [µg/mL] | MIC (Pseudomonas aeruginosa [11]) [µg/mL] | MIC (Pseudomonas aeruginosa [12]) [µg/mL] | MIC (Pseudomonas aeruginosa [13]) [µg/mL] | MIC (Pseudomonas aeruginosa [14]) [µg/mL] | MIC (Pseudomonas aeruginosa [15]) [µg/mL] | MIC (Pseudomonas aeruginosa [16]) [µg/mL] | MIC (Pseudomonas aeruginosa [17]) [µg/mL] | MIC (Pseudomonas aeruginosa [18]) [µg/mL] | MIC (Pseudomonas aeruginosa [19]) [µg/mL] | MIC (Pseudomonas aeruginosa [20]) [µg/mL] | MIC (Pseudomonas aeruginosa [21]) [µg/mL] | MIC (Pseudomonas aeruginosa [22]) [µg/mL] | MIC (Pseudomonas aeruginosa [23]) [µg/mL] | further results
N#CC(C#N)=NNc1cccc(Cl)c1 |  |  |  |  |  |  |  |  |  |  |  |  |  |  |  |  |  |  |  |  | Activity [1]: 1220 nmol/min; Activity [2]: 3 nmol/min; Activity [3]: 2800 nmol/min
O=C(N[C@H](CO)[C@H](O)c1ccc([N+](=O)[O-])cc1)C(Cl)Cl [CHLORAMPHENICOL] | 32 | 8 | 32 | 256 (≈ 792 µM) | 8 (≈ 24.8 µM) | 256 (≈ 792 µM) | 16 (≈ 49.5 µM) | 8 (≈ 24.8 µM) | 32 (≈ 99 µM) | 32 (≈ 99 µM) | 64 | 8 | 32 (≈ 99 µM) | 8 | 16 (≈ 49.5 µM) | 8 | 256 | 32 (≈ 99 µM) | 256 (≈ 792 µM) | 32 | MIC (Pseudomonas aeruginosa [24]): 8 µg/mL (≈ 24.8 µM); MIC (Pseudomonas aeruginosa [25]): 8 µg/mL (≈ 24.8 µM); MIC (Pseudomonas aeruginosa [26]): 16 µg/mL; MIC (Pseudomonas aeruginosa [27]): 8 µg/mL; MIC (Pseudomonas aeruginosa [28]): 8 µg/mL (≈ 24.8 µM); MIC (Pseudomonas aeruginosa [29]): 8 µg/mL; MIC (Pseudomonas aeruginosa [30]): 64 µg/mL; MIC (Pseudomonas aeruginosa [31]): 32 µg/mL; MIC (Pseudomonas aeruginosa [32]): 8 µg/mL; MIC (Pseudomonas aeruginosa [33]): 32 µg/mL (≈ 99 µM); MIC (Pseudomonas aeruginosa [34]): 8 µg/mL (≈ 24.8 µM); MIC (Pseudomonas aeruginosa [35]): 32 µg/mL (≈ 99 µM); MIC (Pseudomonas aeruginosa [36]): 8 µg/mL; MIC (Pseudomonas aeruginosa [37]): 8 µg/mL; MIC (Pseudomonas aeruginosa [38]): 32 µg/mL; MIC (Pseudomonas aeruginosa [39]): 32 µg/mL (≈ 99 µM)
CN(C)[C@@H]1C(O)=C(C(N)=O)C(=O)[C@@]2(O)C(O)=C3C(=O)c4c(O)cccc4[C@@](C)(O)[C@H]3C[C@@H]12 [TETRACYCLINE] | 8 | 8 | 8 | 8 (≈ 18 µM) | 8 (≈ 18 µM) | 8 (≈ 18 µM) | 8 (≈ 18 µM) | 8 (≈ 18 µM) | 8 (≈ 18 µM) | 8 (≈ 18 µM) | 8 | 8 | 16 (≈ 36 µM) | 8 | 8 (≈ 18 µM) | 8 | 8 | 16 (≈ 36 µM) | 8 (≈ 18 µM) | 8 | MIC (Pseudomonas aeruginosa [24]): 8 µg/mL (≈ 18 µM); MIC (Pseudomonas aeruginosa [25]): 8 µg/mL (≈ 18 µM); MIC (Pseudomonas aeruginosa [26]): 8 µg/mL; MIC (Pseudomonas aeruginosa [27]): 8 µg/mL; MIC (Pseudomonas aeruginosa [28]): 8 µg/mL (≈ 18 µM); MIC (Pseudomonas aeruginosa [29]): 8 µg/mL; MIC (Pseudomonas aeruginosa [30]): 8 µg/mL; MIC (Pseudomonas aeruginosa [31]): 8 µg/mL; MIC (Pseudomonas aeruginosa [32]): 8 µg/mL; MIC (Pseudomonas aeruginosa [33]): 8 µg/mL (≈ 18 µM); MIC (Pseudomonas aeruginosa [34]): 8 µg/mL (≈ 18 µM); MIC (Pseudomonas aeruginosa [35]): 8 µg/mL (≈ 18 µM); MIC (Pseudomonas aeruginosa [36]): 8 µg/mL; MIC (Pseudomonas aeruginosa [37]): 8 µg/mL; MIC (Pseudomonas aeruginosa [38]): 8 µg/mL; MIC (Pseudomonas aeruginosa [39]): 8 µg/mL (≈ 18 µM)
